Data taken from ChEMBL document CHEMBL4813947, “New dual ATP-competitive inhibitors of bacterial DNA gyrase and topoisomerase IV active against ESKAPE pathogens” (Eur J Med Chem, 2021).
pIC50: −log10 of the molar value. Values after ≈ are worked out from the molar mass of the structure shown.

What was measured:
Staphylococcus aureus [1] = experiment: Antibacterial activity against methicillin-resistant wild type Staphylococcus aureus ATCC 43300 assessed as inhibition of bacterial growth by CLSI protocol based broth microdilution assay; assay type: functional
Summary of the method: (§1)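 Minimum inhibitory concentration by standard serial broth microdilution following CLSI guidelines. Medium was MHBII broth (22 g/L powder: beef extract, casein acid hydrolysate, starch), with MHBII agar (14 g agar per L broth). Where noted, assayed without and with efflux pump substrate phenylalanine-arginine β-naphthylamide (PAβN).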

[2] = Drug metabolism in rat liver S9 fraction assessed as hydroxylated benzothiazole ring metabolite; assay type: ADME, subcellular
HepG2 = experiment: Cytotoxicity against human HepG2 cells upto 100 uM by lactate dehydrogenase assay; assay type: cell-based
Summary of the method: (§2)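 HepG2 or MCF-7 cells grown in EMEM with 2 mM L-glutamine, penicillin/streptomycin, 10% FBS at 37 °C, 5% CO2; LDH release kit per manufacturer, test concentrations up to 100 µM.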

Pseudomonas aeruginosa [3] = experiment: Antibacterial activity against Pseudomonas aeruginosa ATCC 27853 assessed as inhibition of bacterial growth by CLSI protocol based broth microdilution assay; assay type: functional
DNA gyrase = DNA gyrase (Staphylococcus aureus, UniProt P0A0K8+P20831); experiment: Inhibition of Staphylococcus aureus DNA gyrase assessed reduction in supercoiling of relaxed pNO1 DNA measured after 30 mins by fluorescence assay
Pseudomonas aeruginosa [4] = experiment: Antibacterial activity against Pseudomonas aeruginosa 19488 assessed as inhibition of bacterial growth by CLSI protocol based broth microdilution assay; assay type: functional
[5] = test system: human topoisomerase 2alpha; experiment: Selectivity ratio of IC50 for inhibition of human topoisomerase 2alpha to IC50 for inhibition of Staphylococcus aureus DNA gyrase; assay type: toxicity; conditions: read-out: Ratio IC50
MCF7 = experiment: Cytotoxicity against human MCF-7 cells upto 100 uM by lactate dehydrogenase assay; assay type: cell-based; summary of the method: as §2
[6] = Inhibition of Escherichia coli topoisomerase assessed as reduction in relaxation of supercoiled pNO1 DNA measured after 30 mins by fluorescence assay
Summary of the method: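 Enzyme run per an earlier-reported procedure; IC50 fitted from seven inhibitor concentrations, mean of three independent measurements.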

Staphylococcus aureus [7] = experiment: Antibacterial activity against vancomycin-resistant Staphylococcus aureus ATCC 700699 harboring GyrB R144I mutant assessed as inhibition of bacterial growth by CLSI protocol based broth microdilution assay; assay type: functional; summary of the method: as §1
Staphylococcus aureus [8] = experiment: Antibacterial activity against vancomycin-resistant Staphylococcus aureus ATCC 700699 harboring GyrB […] mutant assessed as inhibition of bacterial growth by CLSI protocol based broth microdilution assay; assay type: functional; summary of the method: as §1
[9] = Ratio of genotoxicity in CHO-K1 cells in presence of rat liver S9 fraction by invitro micronucleus test to MIC for vancomycin-resistant Staphylococcus aureus ATCC 700699; assay type: toxicity, cell-based; conditions: CHO-K1 cells with rat liver S9 fraction

Cc1[nH]c(C(=O)Nc2nc3c(OCc4ccsc4)cc(C(=O)O)cc3s2)c(Cl)c1Cl
MIC (Staphylococcus aureus [1]): 0.0625 µg/mL (≈ 0.13 µM) | Drug metabolism [2]: Metabolite_Detected | Activity (HepG2): Non-Toxic | MIC (Pseudomonas aeruginosa [3]): 2 µg/mL (≈ 4.15 µM) | pIC50 (DNA gyrase): > 8.00 | MIC (Pseudomonas aeruginosa [4]): 16 µg/mL (≈ 33.2 µM) | selectivity ratio [5]: 450 | Activity (MCF7): Non-Toxic | pIC50 [6]: 6.47 | MIC (Staphylococcus aureus [7]): 0.0625 µg/mL (≈ 0.13 µM) | MIC (Staphylococcus aureus [8]): 0.0625 µg/mL (≈ 0.13 µM) | selectivity ratio [9]: 957
